Results reported in ChEMBL document CHEMBL1128337, “Synthesis and cytotoxic activity of 6-vinyl- and 6-ethynyluridine and 8-vinyl-and 8-ethynyladenosine” (J Med Chem, 1995).

Tests used:
Assay type in all cases: functional, cell-based
FM3A = test: Compound was tested for the inhibition of murine mammary carcinoma FM3A cell proliferation; details: Mus musculus
Procedure, shortened: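 FM3A cells in Eagle's minimal essential medium with 10% fetal calf serum, 2 mM L-glutamine, 0.075% NaHCO3. Seeded 5 × 10⁴ cells/well (200 μL) with varying compound concentrations and incubated 48 h at 37 °C, humidified CO2 atmosphere. Cell number from Coulter counter. IC50 = concentration reducing viable cells by 50%.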

MOLT-4F = test: Compound was tested for the inhibition of human T-lymphoblast Molt/4F cell proliferation
Procedure, shortened: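 Molt/4F cells in RPMI-1640 with 10% fetal calf serum, 2 mM L-glutamine, 0.075% NaHCO3. Plated at 6.25 × 10⁴ cells/well across varying compound concentrations and grown 72 h at 37 °C, humidified CO2 atmosphere. Cells counted with Coulter counter. IC50 = concentration reducing viable cell number by 50%. Means of at least two or three independent experiments.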

MT4 = test: Compound was tested for the inhibition of human T-lymphoblast MT-4 cell proliferation
Procedure, shortened: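 MT-4 cells grown in RPMI-1640 with 10% fetal calf serum, 2 mM L-glutamine, 0.075% NaHCO3. Seeded at 6.25 × 10⁴ cells/well with varying compound concentrations and cultured 120 h at 37 °C, humidified CO2 atmosphere. Viable cells counted by trypan blue staining under microscope. IC50 = concentration reducing viable cell number by 50%. Means of at least two or three independent experiments.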

L1210 = test: Compound was tested for the inhibition of murine leukemia L1210 cell proliferation; details: Mus musculus
Procedure, shortened: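 L1210 cells maintained in Eagle's minimal essential medium with 10% fetal calf serum, 2 mM L-glutamine, 0.075% NaHCO3. Exposed to varying compound concentrations at 5 × 10⁴ cells/well (200 μL) and grown 48 h at 37 °C, humidified CO2 atmosphere. Counted with Coulter counter. IC50 = concentration reducing viable cells by 50%. Means of at least two or three independent experiments.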

IC50 (MOLT-4F) [µM]	IC50 (L1210) [µM]	SMILES	IC50 (FM3A) [µM]	IC50 (MT4) [µM]
6.5	190	C=Cc1nc2c(N)ncnc2n1[C@@H]1O[C@H](CO)[C@@H](O)[C@H]1O	145	15
25	54	C#Cc1nc2c(N)ncnc2n1[C@@H]1O[C@H](CO)[C@@H](O)[C@H]1O	27	22
> 372	> 372	C#Cc1cc(=O)[nH]c(=O)n1C1O[C@H](CO)[C@@H](O)[C@H]1O (stereo partly specified)	> 372	286
14	21	C=Cc1cc(=O)[nH]c(=O)n1C1O[C@H](CO)[C@@H](O)[C@H]1O (stereo partly specified)	24	11
